Data from ChEMBL document CHEMBL3868636, “New glutathione peroxidase mimetics-Insights into antioxidant and cytotoxic activity” (Bioorg Med Chem, 2017).
Calls of active or inactive are those of the source. The rule behind the calls is not given here.

Assays:
[1] = Cytotoxicity against human DU145 cells assessed as reduction in cell viability measured after 24 hrs by SRB assay; assay type: functional, cell-based; details: DU-145, 24 h
Summary of the method: (§1)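 DU-145 cells grown in MEM with 10% FBS, glutamine and pyruvate. PNT1A cells grown in RPMI 1640 with serum. Both seeded at 6.0 x 10^3 cells/well for 24 h, then treated 24 h with graded concentrations up to 40. Triplicate, IC50 calculated.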

[2] = Cytotoxicity against human PNT1A cells assessed as reduction in cell viability measured after 24 hrs by SRB assay; assay type: toxicity, cell-based; summary of the method: as §1
[3] = Antioxidant activity assessed as H2O2 scavenging by measuring remaining dithiothreitol level at 0.1 equivalent after 3 mins by 1H NMR spectroscopy relative to control; assay type: functional
Summary of the method: (§2)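 Dithiothreitol oxidation by 30% H2O2 (3.0 eq) in CD3OD, catalysed by Se compound at 0.1 equiv. 1H NMR spectra taken right after H2O2 addition and then at set intervals. Remaining substrate derived from changes in signal integration.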

[4] = Antioxidant activity assessed as H2O2 scavenging by measuring remaining dithiothreitol level after 15 mins at 0.1 equivalent by 1H NMR spectroscopy relative to control; assay type: functional; summary of the method: as §2
[5] = Antioxidant activity assessed as H2O2 scavenging by measuring remaining dithiothreitol level at 0.1 equivalent after 60 mins by 1H NMR spectroscopy relative to control; assay type: functional; summary of the method: as §2
[6] = Cytotoxicity against human MCF7 cells assessed as reduction in cell viability measured after 24 hrs by MTT assay; assay type: functional, cell-based; details: MCF7, 24 h
Summary of the method: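 MCF-7 cells grown in MEM with glutamine, non-essential amino acids, gentamycin and 10% heat-inactivated FBS at 37°C, 5% CO2. Seeded at 10^4 cells/well and left 24 h. Compounds at various concentrations or 0.1% DMSO vehicle for 24 h. MTT added for 2 h at 37°C. Formazan read at 540 nm against untreated control. Run in triplicate, IC50 reported.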

[7] = Antioxidant activity assessed as H2O2 scavenging by measuring remaining dithiothreitol level at 0.1 equivalent after 5 mins by 1H NMR spectroscopy relative to control; assay type: functional; summary of the method: as §2
[8] = Antioxidant activity assessed as H2O2 scavenging by measuring remaining dithiothreitol level at 0.1 equivalent after 30 mins by 1H NMR spectroscopy relative to control; assay type: functional; summary of the method: as §2
DU-145 = test: Inhibition of Akt-phosphorylation in human DU145 cells at 40 uM measured after 0.5 to 2 hrs by Western blot analysis; assay type: cell-based
Summary of the method: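 Cells treated with 40 μM compound for different times. Floating and attached cells lysed in Tris-HCl pH 7.5/NaCl/Triton X-100/SDS for 40 min on ice. Lysates run on 10–12% SDS-PAGE and blotted to PVDF. Primary antibody applied 1 h at room temperature, detection by ECL. p-Akt quantified by densitometry and normalised to β-actin.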

[9] = Antiproliferative activity against human A549 cells; assay type: functional, cell-based

Row | Compound | IC50 [1] [µM] | IC50 at 24 h [2] [µM] | Activity [3] [%] | Activity [4] [%] | Activity [5] [%] | IC50 [6] [µM] | Activity [7] [%] | Activity [8] [%] | inhibition (DU-145) | IC50 [9] [µM]
1 | C=CCn1[se]c2ccccc2c1=O | 10.3 | > 40 | 76 | 58 | 41 | 25.7 | 69 | 53 |  | 
2 | O=c1c2ccccc2[se]n1C1CCCCC1 | 5.71 | > 40 | 75 | 62 | 44 | 7.31 | 69 | 55 | Active | 
3 | CCCCn1[se]c2ccccc2c1=O | 20.8 | > 40 | 81 | 41 | 29 | 13.8 | 59 | 32 |  | 
4 | O=c1c2ccccc2[se]n1-c1ccccc1 |  |  | 84 | 64 | 52 |  | 75 | 58 |  | 
5 | CC(C)CCNC(=O)c1ccccc1[Se][Se]c1ccccc1C(=O)NCCC(C)C | > 40 |  | 65 | 38 | 21 | > 500 | 49 | 31 |  | 
6 | CCCCNC(=O)c1ccccc1[Se][Se]c1ccccc1C(=O)NCCCC | > 40 |  | 93 | 82 | 73 | > 500 | 88 | 77 |  | 
7 | C=CCNC(=O)c1ccccc1[Se][Se]c1ccccc1C(=O)NCC=C | 20.4 |  | 59 | 12 | 0 | 125 | 36 | 0 |  | 
8 | O=C(O)c1ccc(NC(=O)c2ccccc2[Se][Se]c2ccccc2C(=O)Nc2ccc(C(=O)O)cc2)cc1 |  |  |  |  |  |  |  |  |  | 20
9 | O=C(NC1CCCCC1)c1ccccc1[Se][Se]c1ccccc1C(=O)NC1CCCCC1 | > 40 |  | 92 | 75 | 54 | 90 | 85 | 65 |  | 
10 | CC(C)CCn1[se]c2ccccc2c1=O | 30.4 | > 40 | 77 | 42 | 13 | 29 | 58 | 28 | Active | 
11 | Cn1[se]c2ccccc2c1=O | 30.2 | > 40 | 78 | 35 | 0 | 32.7 | 65 | 11 |  | 
